ARFGAP1 inhibitor: inhibitors of rat ARFGAP1. Arfgap1-stimulated ARF1 GTP hydrolysis, GDP FP detection. inhibition, % at 16.5 µM. hit rate 0.26% among 360,000;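 active = inhibition above a per-plate limit, mean inhibition of low control wells plus 3 SD, cut at about 25% in these data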;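 also: 0% = DMSO wells with enzyme and 100% = wells lacking Arfgap1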
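Material: truncated rat Arfgap1 GAP domain; Incubation: compound-enzyme preincubation 20 min, reaction 120 min, detection 60 min, 25 °C; Read-out: percent inhibition of Arfgap1-stimulated GTP hydrolysis; Technique: FP, GDP Alexa 633 tracer displaced from anti-GDP antibody, 620/688 nm; Controls: No-Arfgap1 wells (100%) versus DMSO full-reaction wells (0%); Replication: single well per compound.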
UHRF1 MBD2 ctr: UHRF1 methyl-DNA binding inhibition; Q96T88; inhibition, % at 4.4 µM; UHRF1 binding to methylated oligo, TR-FRET; hit rate 0.75% among 370,000; in the data active = inhibition above about 21%;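 also: UHRF1 SRA domain binding a hemimethylated CpG hairpin DNA probe; 0% = median of test compound wells and 100% = reference inhibitor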
ASAP1 inh: blocks human ASAP1-stimulated Arf1 GTP hydrolysis. GDP FP detection. inhibition, % at 16.5 µM. hit rate 0.19% among 360,000. AID 624377; in the data active = inhibition above about 25%;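 also: 0% = vehicle with enzyme and substrate and 100% = no enzyme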
TCR-CD3 inh: blocks the human TCR-CD3 interaction. TAMRA-labeled TCR probe fluorescence, biochemical. inhibition, % at 9.4 µM. AID 651800. hit rate 0.37% among 360,000; in the data active = inhibition above about 19%;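 also: recombinant mutant TCR 2C K166C tagged with TAMRA read by polarization; 0% = receptor in buffer alone and 100% = receptor with positive control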
LEDGF integ inh: blocks HIV-1 LEDGF/p75-dependent DNA integration; TR-FRET IN-LEDGF/p75 DNA integration, Eu/Cy5; inhibition, % at 3.7 µM; hit rate 0.64% among 370,000;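 active = inhibition above the screen-wide mean plus 3 SD, cut at about 13% in these data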;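 also: signal is the Cy5 over europium emission ratio at 671 and 618 nm; 0% = plate median of compound wells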
MBD2 inh: inhibitors of human MBD2 binding to methylated oligonucleotide. Q9UBB5. AID 686964. TR-FRET. hit rate 0.31% among 370,000. inhibition, % at 4.4 µM; in the data active = inhibition above about 13%
Target sequence (Q9UBB5 whole entry, looked up): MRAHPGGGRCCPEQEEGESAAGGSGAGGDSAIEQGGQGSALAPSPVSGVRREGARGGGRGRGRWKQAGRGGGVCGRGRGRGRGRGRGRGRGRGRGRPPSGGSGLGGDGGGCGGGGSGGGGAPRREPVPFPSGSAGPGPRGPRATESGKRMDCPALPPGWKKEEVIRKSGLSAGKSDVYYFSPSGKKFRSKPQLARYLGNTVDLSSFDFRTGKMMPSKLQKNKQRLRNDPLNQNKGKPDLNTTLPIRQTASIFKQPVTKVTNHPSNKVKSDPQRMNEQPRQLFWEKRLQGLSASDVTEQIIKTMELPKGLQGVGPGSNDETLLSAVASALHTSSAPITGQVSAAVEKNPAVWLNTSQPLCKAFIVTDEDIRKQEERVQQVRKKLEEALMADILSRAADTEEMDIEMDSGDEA
An asterisk follows results filed as active. The list is not random: actives were taken first. Their share in the collection is about 2%.

Results for CN(C)c1ccc(C(=O)NC2(N3CCC3=O)CCCC2)cc1 ?
ARFGAP1 inhibitor: 0.6; UHRF1 MBD2 ctr: 30.8*; ASAP1 inh: -6.5; TCR-CD3 inh: -3.3; LEDGF integ inh: -5.0; MBD2 inh: 4.4

How did COCCSc1nnc(NC(=O)c2ccc3c(c2)OCO3)s1 do in these assays?
ARFGAP1 inhibitor: 13.7; UHRF1 MBD2 ctr: 69.1*; ASAP1 inh: 4.7; TCR-CD3 inh: -0.5; LEDGF integ inh: -1.8; MBD2 inh: -0.1

What do the screens show for `COc1ccc2c(c1)[C@@]1(OCCC=C[C@H]1C)C(=O)N2Cc1ccc(F)cc1`?
ARFGAP1 inhibitor: 13.9; UHRF1 MBD2 ctr: -0.5; ASAP1 inh: 10.4; TCR-CD3 inh: -0.1; LEDGF integ inh: -2.6; MBD2 inh: 2.8

How did CC(C)OC(=O)C1CC(C)(O)C(=O)C(C(=O)OC(C)C)C1c1ccc([N+](=O)[O-])cc1 (configuration not stated) do in these assays?
ARFGAP1 inhibitor: -8.6; UHRF1 MBD2 ctr: -0.1; ASAP1 inh: -2.6; TCR-CD3 inh: 0.3; LEDGF integ inh: -3.4; MBD2 inh: -0.6

How did Cc1nn(Cc2nnc(SCC(=O)Nc3cccc(C(F)(F)F)c3)n2C)c(C)c1[N+](=O)[O-] do in these assays?
ARFGAP1 inhibitor: -0.4; UHRF1 MBD2 ctr: 40.7*; ASAP1 inh: -4.8; TCR-CD3 inh: 12.0; LEDGF integ inh: 0.0; MBD2 inh: -0.5

How did COc1ccccc1CNS(=O)(=O)c1ccc(-n2cnnn2)c(C)c1 do in these assays?
ARFGAP1 inhibitor: 3.9; UHRF1 MBD2 ctr: -0.8; ASAP1 inh: -5.3; TCR-CD3 inh: -12.6; LEDGF integ inh: -1.1; MBD2 inh: 3.8

Results for COc1ccc(CCN2C(=O)CCC2(C)c2nnnn2-c2c(C)cccc2C)cc1OC (configuration not stated) ?
ARFGAP1 inhibitor: 3.1; UHRF1 MBD2 ctr: 21.9*; ASAP1 inh: 11.2; TCR-CD3 inh: 1.3; LEDGF integ inh: -2.9; MBD2 inh: 7.2

How did Cc1nc2c(=O)[nH]c(=S)[nH]c2[nH]c1=O do in these assays?
ARFGAP1 inhibitor: -7.8; UHRF1 MBD2 ctr: 85.0*; ASAP1 inh: -3.8; TCR-CD3 inh: 4.7; LEDGF integ inh: 22.4*; MBD2 inh: 48.2*

What do the screens show for `CCOc1cc2[nH]c(=O)n(CCCC(=O)N(C)Cc3ccccc3)c(=O)c2cc1OCC`?
ARFGAP1 inhibitor: -3.7; UHRF1 MBD2 ctr: 1.2; ASAP1 inh: 5.3; TCR-CD3 inh: -2.4; LEDGF integ inh: -2.7; MBD2 inh: 1.5

What do the screens show for `COC(=O)C1CN(Cc2cn(CCOC(C)=O)nn2)CCS(=O)(=O)N1Cc1ccc(OC)cc1` (configuration not stated)?
UHRF1 MBD2 ctr: 13.8; LEDGF integ inh: 5.1; MBD2 inh: 9.2

How did Cc1ccc(C)c2[nH]c(=O)c(CN(Cc3ccc4c(c3)OCO4)Cc3nnnn3Cc3ccco3)cc12 do in these assays?
ARFGAP1 inhibitor: 8.7; UHRF1 MBD2 ctr: 3.6; ASAP1 inh: 3.7; TCR-CD3 inh: 8.6; LEDGF integ inh: 17.6*; MBD2 inh: 2.1

Results for O=C1CC(c2ccco2)CC(O)=C1C=Nc1ccccc1-c1ccccc1 (configuration not stated) ?
ARFGAP1 inhibitor: 1.3; UHRF1 MBD2 ctr: -1.4; ASAP1 inh: 5.6; TCR-CD3 inh: -2.3; LEDGF integ inh: 2.5; MBD2 inh: 5.5

What do the screens show for `CC(=O)N(CC#CCN(C(C)=O)c1ccccc1)c1ccccc1`?
ARFGAP1 inhibitor: 6.0; UHRF1 MBD2 ctr: 5.1; ASAP1 inh: 0.5; TCR-CD3 inh: -2.2; LEDGF integ inh: -4.3; MBD2 inh: 2.7

How did CN(Cc1cccc(F)c1)C(=O)C1CC(=O)N(c2ccc3c(c2)OCCO3)C1 (configuration not stated) do in these assays?
ARFGAP1 inhibitor: 9.2; UHRF1 MBD2 ctr: 60.1*; ASAP1 inh: -1.5; TCR-CD3 inh: -0.8; LEDGF integ inh: -4.5; MBD2 inh: 5.1

Results for O=C(Nc1ccc2nc(-c3cccs3)[nH]c2c1)c1cccs1 ?
ARFGAP1 inhibitor: 11.4; UHRF1 MBD2 ctr: 0.0; ASAP1 inh: 19.8; TCR-CD3 inh: 7.2; LEDGF integ inh: -4.6; MBD2 inh: -1.4

Results for COc1ccc2cc3[n+](cc2c1O)CCc1cc2c(cc1-3)OCO2 ?
ARFGAP1 inhibitor: 6.2; UHRF1 MBD2 ctr: 7.5; ASAP1 inh: -1.5; TCR-CD3 inh: 24.5*; LEDGF integ inh: 27.2*; MBD2 inh: -1.0

Results for CC(C)OCCCn1c(=NC(=O)c2cccs2)c(C#N)cc2c(=O)n3ccccc3nc21 ?
ARFGAP1 inhibitor: 9.2; UHRF1 MBD2 ctr: 30.2*; ASAP1 inh: -5.6; TCR-CD3 inh: -5.5; LEDGF integ inh: 8.7; MBD2 inh: 5.8
